From ChEMBL document CHEMBL3259740, “Design, synthesis and evaluation of novel diaryl urea derivatives as potential antitumor agents” (Eur J Med Chem, 2014) come the findings set out here.

One experiment has as its system A-375. In words: Cytotoxicity against human A375 cells assessed as growth inhibition after 120 hrs by MTT assay. The format is functional, cell-based. Conditions: A-375, 120 h. The method in brief:
(§1)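 Cells kept in DMEM with 10% FBS, penicillin and streptomycin at 37 °C, 5% CO2. Seeded at 2000 cells/well, grown 24 h, then exposed to a range of compound concentrations for 120 h. MTT at 0.5 mg/mL added for 4 h at 37 °C. Formazan dissolved in DMSO, absorbance read at 570 nm. IC50 is the mean of three determinations.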

For the next experiment, the system named is MX1. In words: Cytotoxicity against human MX1 cells assessed as growth inhibition after 120 hrs by MTT assay. Conditions: MX1, 120 h. Type of experiment: functional, cell-based. The method in brief:
as §1

The next experiment concerns HepG2. In words: Cytotoxicity against human HepG2 cells assessed as growth inhibition after 120 hrs by MTT assay. Type of experiment: functional, cell-based. Conditions: HepG2, 120 h. The method in brief: as §1
For the next experiment, the system named is KETR3. The experiment can be described thus: Cytotoxicity against human Ketr3 cells assessed as growth inhibition after 120 hrs by MTT assay. Type of experiment: functional, cell-based. The settings on record: KETR3, 120 h. The method in brief:
as §1

Experiment [1] relates to HT-29. In words: Cytotoxicity against human HT-29 cells assessed as growth inhibition after 120 hrs by MTT assay. Type of experiment: functional, cell-based. Conditions: HT-29, 120 h. The method in brief: as §1
Experiment [2] has as its target Serine/threonine-protein kinase B-raf (Homo sapiens, UniProt P15056). The experiment can be described thus: Inhibition of B-Raf (unknown origin) after 1 hr by ADP-Glo assay.
For experiment [3], the target named is RAF proto-oncogene serine/threonine-protein kinase (Homo sapiens, UniProt P04049). The experiment can be described thus: Inhibition of C-Raf (unknown origin) after 1 hr by ADP-Glo assay. The method in brief:
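Run in duplicate. Kinase, substrate, ATP and compound reacted 1 h at 30 °C. ADP-Glo reagent was added to stop the reaction, followed by 40 min at 27 °C. Kinase detection reagent was then added for a further 30 min at the same temperature before luminescence reading.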

The test system of experiment [4] is HT-29. The experiment can be described thus: Potency index, ratio of sorafenib IC50 to compound IC50 for human HT-29 cells. The format is functional.

Bounds are passed on as bounds.

Chain of Serine/threonine-protein kinase B-raf (P15056 whole entry): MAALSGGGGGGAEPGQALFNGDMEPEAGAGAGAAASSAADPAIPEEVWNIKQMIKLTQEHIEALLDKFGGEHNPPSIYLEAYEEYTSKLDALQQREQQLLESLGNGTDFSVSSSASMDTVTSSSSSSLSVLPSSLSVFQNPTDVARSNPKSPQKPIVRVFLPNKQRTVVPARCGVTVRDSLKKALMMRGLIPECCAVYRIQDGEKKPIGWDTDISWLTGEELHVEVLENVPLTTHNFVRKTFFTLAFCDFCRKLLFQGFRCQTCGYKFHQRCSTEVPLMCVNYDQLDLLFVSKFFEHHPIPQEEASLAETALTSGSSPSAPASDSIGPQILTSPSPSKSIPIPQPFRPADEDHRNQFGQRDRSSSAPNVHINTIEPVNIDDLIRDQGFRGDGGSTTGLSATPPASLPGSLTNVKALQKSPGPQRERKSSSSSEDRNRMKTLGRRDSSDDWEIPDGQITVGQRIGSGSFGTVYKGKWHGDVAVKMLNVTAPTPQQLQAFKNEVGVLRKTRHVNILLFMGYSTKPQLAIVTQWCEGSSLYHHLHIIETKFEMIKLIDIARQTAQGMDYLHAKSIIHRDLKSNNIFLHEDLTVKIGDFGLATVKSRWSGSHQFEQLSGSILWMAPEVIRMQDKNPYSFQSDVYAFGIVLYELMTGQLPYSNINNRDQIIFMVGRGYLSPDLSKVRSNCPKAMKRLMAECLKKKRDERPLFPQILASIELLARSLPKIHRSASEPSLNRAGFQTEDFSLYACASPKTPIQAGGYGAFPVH
Chain of RAF proto-oncogene serine/threonine-protein kinase (P04049 whole entry): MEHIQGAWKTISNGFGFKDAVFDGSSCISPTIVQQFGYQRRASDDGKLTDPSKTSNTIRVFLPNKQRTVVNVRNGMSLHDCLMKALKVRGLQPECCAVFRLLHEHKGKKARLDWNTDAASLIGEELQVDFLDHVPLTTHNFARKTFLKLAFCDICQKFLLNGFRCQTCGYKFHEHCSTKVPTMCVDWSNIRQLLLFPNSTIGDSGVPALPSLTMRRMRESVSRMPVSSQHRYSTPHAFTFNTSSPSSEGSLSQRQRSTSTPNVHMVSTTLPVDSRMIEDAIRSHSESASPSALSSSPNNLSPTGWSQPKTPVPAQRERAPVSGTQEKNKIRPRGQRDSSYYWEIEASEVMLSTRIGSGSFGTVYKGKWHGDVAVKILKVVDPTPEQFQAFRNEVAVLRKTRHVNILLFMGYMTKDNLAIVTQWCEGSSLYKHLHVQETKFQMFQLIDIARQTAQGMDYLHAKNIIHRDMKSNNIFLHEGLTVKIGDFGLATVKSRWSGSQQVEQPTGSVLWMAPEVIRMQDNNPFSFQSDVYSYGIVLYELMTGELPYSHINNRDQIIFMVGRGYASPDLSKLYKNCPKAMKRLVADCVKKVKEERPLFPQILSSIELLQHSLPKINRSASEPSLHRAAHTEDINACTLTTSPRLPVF

In the case of `CNC(=O)/C=C/c1ccc(NC(=O)Nc2ccc(Cl)c(C(F)(F)F)c2)cc1`, the IC50 was 20.9 µM with A-375; 13.8 µM in the experiment on MX1; 20.4 µM with HepG2; 21.2 µM in the experiment with KETR3; 11.7 µM in the experiment with HT-29 [1].
Take `CC(NC(=O)/C=C/c1ccc(NC(=O)Nc2ccc(Cl)c(C(F)(F)F)c2)cc1)c1ccccc1` (centres undefined): the IC50 in the experiment on A-375 worked out at 20.8 µM; with MX1, 3.13 µM; with HepG2 it was 12.2 µM; in the experiment with KETR3 it was 21.2 µM; with HT-29 [1], 1.06 µM.
For the compound `CC(NC(=O)/C=C/c1ccc(NC(=O)Nc2cc(C(F)(F)F)ccc2Cl)cc1)c1ccccc1` (centres undefined), the IC50 was found to be 40.9 µM in the experiment with A-375; 1.89 µM with MX1; 35.9 µM with HepG2; 14.3 µM in the experiment with KETR3; 4.19 µM in the experiment on HT-29 [1].
Consider `O=C(/C=C/c1ccc(NC(=O)Nc2ccc(Cl)c(C(F)(F)F)c2)cc1)NC1CCC1`, for which the IC50 was 15.4 µM with A-375; 4.53 µM with MX1; 7.51 µM in the experiment with HepG2; 17.3 µM in the experiment with KETR3; 4.43 µM in the experiment with HT-29 [1].
As for `CC1CN(C(=O)/C=C/c2ccc(NC(=O)Nc3ccc(Cl)c(C(F)(F)F)c3)cc2)CC(C)O1` (centres undefined), the IC50 with A-375 was more than 50 µM; in the experiment with MX1, 12.8 µM; in the experiment on HepG2, 45.9 µM; in the experiment on KETR3 it was more than 50 µM; in the experiment with HT-29 [1] it was 9.1 µM.
On to `CNC(=O)CCc1ccc(NC(=O)Nc2ccc(Cl)c(C(F)(F)F)c2)cc1`, for which the IC50 came to 25.2 µM in the experiment with A-375; 20.4 µM in the experiment with MX1; 21 µM in the experiment with HepG2; 24 µM in the experiment with KETR3; 20.6 µM in the experiment with HT-29 [1].
For `CC(NC(=O)CCc1ccc(NC(=O)Nc2ccc(Cl)c(C(F)(F)F)c2)cc1)c1ccccc1` (centres undefined), the IC50 with A-375 is more than 50 µM; in the experiment on MX1 it was more than 50 µM; in the experiment with HepG2 it was more than 50 µM; with KETR3, more than 50 µM; in the experiment with HT-29 [1], 26.5 µM.
On to `O=C(CCc1ccc(NC(=O)Nc2ccc(Cl)c(C(F)(F)F)c2)cc1)NC1CCC1`, for which the IC50 in the experiment on A-375 was more than 50 µM; in the experiment with MX1 it was 24 µM; in the experiment on HepG2, more than 50 µM; in the experiment on KETR3 it was more than 50 µM; in the experiment with HT-29 [1] it was 21.3 µM.
Consider `CC1CN(C(=O)CCc2ccc(NC(=O)Nc3ccc(Cl)c(C(F)(F)F)c3)cc2)CC(C)O1` (centres undefined), for which the half-inhibitory concentration (IC50) with A-375, in the experiment with MX1, in the experiment with HepG2, in the experiment on KETR3 and with HT-29 [1] was more than 50 µM in each case.
Turning to `CNC(=O)/C(C)=C/c1ccc(NC(=O)Nc2ccc(Cl)c(C(F)(F)F)c2)cc1`, the IC50 in the experiment with A-375 was more than 50 µM; in the experiment on MX1, more than 50 µM; in the experiment on HepG2, 44.3 µM; in the experiment with KETR3 it was more than 50 µM; with HT-29 [1] it was more than 50 µM.
Turning to `C/C(=C\c1ccc(NC(=O)Nc2ccc(Cl)c(C(F)(F)F)c2)cc1)C(=O)NC(C)c1ccccc1` (centres undefined), the IC50 in the experiment with A-375, in the experiment with MX1, with HepG2, with KETR3 and in the experiment on HT-29 [1] was more than 50 µM in each case.
Regarding `C/C(=C\c1ccc(NC(=O)Nc2ccc(Cl)c(C(F)(F)F)c2)cc1)C(=O)N1CC(C)OC(C)C1` (centres undefined), the IC50 with A-375, with MX1, in the experiment with HepG2, in the experiment on KETR3 and in the experiment on HT-29 [1] was more than 50 µM in each case.
For the compound `CNC(=O)/C=C(\C)c1ccc(NC(=O)Nc2ccc(Cl)c(C(F)(F)F)c2)cc1`, the IC50 in the experiment on A-375, in the experiment with MX1, in the experiment with HepG2, with KETR3 and in the experiment with HT-29 [1] was more than 50 µM in each case.
For the compound `C/C(=C\C(=O)NC(C)c1ccccc1)c1ccc(NC(=O)Nc2ccc(Cl)c(C(F)(F)F)c2)cc1` (centres undefined), the IC50 in the experiment with A-375, in the experiment with MX1, in the experiment on HepG2, in the experiment on KETR3 and in the experiment with HT-29 [1] was more than 50 µM each time.
As for `C/C(=C\C(=O)N1CC(C)OC(C)C1)c1ccc(NC(=O)Nc2ccc(Cl)c(C(F)(F)F)c2)cc1` (centres undefined), the IC50 in the experiment with A-375 is 46.2 µM; in the experiment with MX1, more than 50 µM; in the experiment with HepG2, more than 50 µM; in the experiment with KETR3, more than 50 µM; with HT-29 [1], 26.2 µM.
For the compound `CNC(=O)/C=C/Oc1ccc(NC(=O)Nc2ccc(Cl)c(C(F)(F)F)c2)cc1`, the IC50 with A-375 is 36.8 µM; in the experiment with MX1 it was 18.8 µM; with HepG2 it was 24.2 µM; in the experiment with KETR3, more than 50 µM; with HT-29 [1], more than 50 µM.
With `CC(NC(=O)/C=C/Oc1ccc(NC(=O)Nc2ccc(Cl)c(C(F)(F)F)c2)cc1)c1ccccc1` (centres undefined), the 50% inhibitory concentration (IC50) was 20.7 µM with A-375; 13.7 µM with MX1; 14.1 µM in the experiment on HepG2; 14.5 µM in the experiment with KETR3; more than 50 µM in the experiment with HT-29 [1].
`CC(NC(=O)/C=C/Oc1ccc(NC(=O)Nc2cc(C(F)(F)F)ccc2Cl)cc1)c1ccccc1` (centres undefined): the IC50 with A-375 is 16 µM; with MX1, 16.1 µM; in the experiment on HepG2 it was 11.9 µM; in the experiment on KETR3, 16.4 µM; in the experiment on HT-29 [1] it was more than 50 µM.
For `CNC(=O)C#Cc1ccc(NC(=O)Nc2ccc(Cl)c(C(F)(F)F)c2)cc1`, the IC50 in the experiment on A-375 was more than 50 µM; with MX1, 26.4 µM; with HepG2 it was 23.3 µM; in the experiment with KETR3 it was 24.7 µM; with HT-29 [1], 14 µM.
Regarding `CC(NC(=O)C#Cc1ccc(NC(=O)Nc2ccc(Cl)c(C(F)(F)F)c2)cc1)c1ccccc1` (centres undefined), the IC50 in the experiment on A-375 turned out to be 16.8 µM; with MX1 it was 12.8 µM; in the experiment on HepG2, 20.5 µM; in the experiment on KETR3, 21.4 µM; with HT-29 [1], 4.92 µM.
The corresponding values for `CC(NC(=O)C#Cc1ccc(NC(=O)Nc2cc(C(F)(F)F)ccc2Cl)cc1)c1ccccc1` (centres undefined) are 30.5 µM, 16.1 µM, 19 µM, 23.2 µM and 3.17 µM.
Consider `CNC(=O)c1cccc(-c2ccc(NC(=O)Nc3ccc(Cl)c(C(F)(F)F)c3)cc2)c1`, for which the IC50 in the experiment on A-375 was 46.5 µM; with MX1, more than 50 µM; with HepG2, 37.1 µM; in the experiment with KETR3, 39.3 µM; with HT-29 [1] it was 29.3 µM.
Take `CC(NC(=O)c1cccc(-c2ccc(NC(=O)Nc3ccc(Cl)c(C(F)(F)F)c3)cc2)c1)c1ccccc1` (centres undefined): the IC50 was 5.17 µM with A-375; 5.24 µM in the experiment on MX1; 5.67 µM in the experiment with HepG2; more than 50 µM in experiment [2]; 6.46 µM in the experiment on KETR3; 6.32 µM in the experiment on HT-29 [1]. Moreover, the IC50 in experiment [3] was more than 50 µM.
`CC(NC(=O)c1ccc(-c2ccc(NC(=O)Nc3ccc(Cl)c(C(F)(F)F)c3)cc2)cc1)c1ccccc1` (centres undefined): the IC50 stood at 12.8 µM with A-375; 4.63 µM in the experiment with MX1; 16.8 µM in the experiment with HepG2; 19.3 µM with KETR3; 5.96 µM with HT-29 [1].
The corresponding values for `CC(NC(=O)c1ccc(-c2ccc(NC(=O)Nc3cc(C(F)(F)F)ccc3Cl)cc2)cc1)c1ccccc1` (centres undefined) are 16.9 µM, 17.7 µM, 18.4 µM, 16.8 µM and 6.57 µM.
As to `CC1CN(C(=O)c2ccc(-c3ccc(NC(=O)Nc4ccc(Cl)c(C(F)(F)F)c4)cc3)cc2)CC(C)O1` (centres undefined), the IC50 with A-375 is more than 50 µM; in the experiment with MX1, more than 50 µM; in the experiment on HepG2, 31.1 µM; with KETR3, 41.9 µM; in the experiment with HT-29 [1] it was 2.05 µM. For the same compound, the “Ratio IC50” value with HT-29 [4] is recorded as 8.
`CC1CN(C(=O)c2ccc(-c3ccc(NC(=O)Nc4cc(C(F)(F)F)ccc4Cl)cc3)cc2)CC(C)O1` (centres undefined): the IC50 was more than 50 µM in the experiment on A-375; more than 50 µM in the experiment on MX1; more than 50 µM with HepG2; more than 50 µM in the experiment with KETR3; 1.9 µM in the experiment with HT-29 [1]. The “Ratio IC50” value with HT-29 [4] was determined as 8.
For `CNC(=O)c1cc(Oc2ccc(NC(=O)Nc3ccc(Cl)c(C(F)(F)F)c3)cc2)ccn1` [SORAFENIB], the IC50 in the experiment on A-375 was 9.17 µM; in the experiment on MX1, 8.27 µM; with HepG2, 8.67 µM; in the experiment with KETR3, 18.8 µM; in the experiment on HT-29 [1], 15.2 µM.
